Measured values as given in ChEMBL document CHEMBL3808290, “Discovery of Potent, Orally Bioavailable Inhibitors of Human Cytomegalovirus” (ACS Med Chem Lett, 2016).
Values after ≈ are worked out from the molar mass of the structure shown.

How the values were obtained:
Cytochrome P450 2C9 = Cytochrome P450 2C9 (Homo sapiens, UniProt P11712); experiment: Inhibition of CYP2C9 (unknown origin); format: ADME
Cytochrome P450 3A4 = Cytochrome P450 3A4 (Homo sapiens, UniProt P08684); experiment: Inhibition of CYP3A4 (unknown origin); format: ADME
[1] = Solubility of the compound at pH 6.8; format: physicochemical; conditions: buffer
Human betaherpesvirus 5 [2] = experiment: Antiviral activity against HCMV AD169 assessed as inhibition of viral infection in human MRC5 cells by RT-qPCR method; format: functional, organism-based; conditions: Human betaherpesvirus 5, AD169, MRC5
Outline: (§1)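 Infected cells were treated with compound added at the same time as virus, so only a single cycle of viral replication is scored. Viral replication was read by RT-qPCR and EC50 was taken as the half-maximal effect concentration. Each value is at least the mean of duplicate experiments, each run in triplicate.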

[3] = Half life of compound in human liver microsomes; format: ADME
[4] = Cytotoxicity against human MRC5 cells; format: cell-based
Human betaherpesvirus 5 [5] = experiment: Antiviral activity against HCMV AD169 infected in human MRC5 cells by CPE assay; format: functional, organism-based; conditions: Human betaherpesvirus 5, AD169, MRC5
Outline: (§2)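 MRC-5 fibroblasts were infected with HCMV and inhibition was read as protection from virus-induced cytopathic effect. EC50 is the half-maximal effect concentration, averaged over at least duplicate experiments, each run in triplicate.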

Liver microsome = experiment: Metabolic stability in human liver microsomes assessed as compound hydrolysis in absence of NADPH
Salmonella typhimurium = experiment: Genotoxicity in Salmonella typhimurium by Ames test; format: toxicity, organism-based; conditions: salmonella enterica subsp. enterica serovar typhimurium
Cytochrome P450 2C8 = molecular target: T1, Cytochrome P450 2C8 (Homo sapiens, UniProt P10632); experiment: Inhibition of CYP2C8 (unknown origin); format: ADME
T1 sequence (P10632 whole entry): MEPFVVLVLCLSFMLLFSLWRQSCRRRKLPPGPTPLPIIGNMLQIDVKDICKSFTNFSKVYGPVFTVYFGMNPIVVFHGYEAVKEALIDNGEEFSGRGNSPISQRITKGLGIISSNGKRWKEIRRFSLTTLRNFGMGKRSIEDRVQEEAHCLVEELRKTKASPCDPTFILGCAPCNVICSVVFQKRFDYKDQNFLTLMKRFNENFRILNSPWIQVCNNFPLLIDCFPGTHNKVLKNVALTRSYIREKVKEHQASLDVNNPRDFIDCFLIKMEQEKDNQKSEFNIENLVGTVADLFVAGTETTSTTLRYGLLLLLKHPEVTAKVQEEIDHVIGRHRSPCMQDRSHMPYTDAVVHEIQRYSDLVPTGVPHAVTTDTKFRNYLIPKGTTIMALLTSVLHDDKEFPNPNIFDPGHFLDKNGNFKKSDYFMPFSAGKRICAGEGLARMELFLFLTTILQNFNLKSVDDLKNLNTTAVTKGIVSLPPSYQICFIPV

[6] = Oral bioavailability in rat; format: ADME, organism-based; conditions: in vivo
Cytochrome P450 2D6 = Cytochrome P450 2D6 (Homo sapiens, UniProt P10635); experiment: Inhibition of CYP2D6 (unknown origin); format: ADME
Human betaherpesvirus 5 [7] = experiment: Antiviral activity against HCMV TR assessed as inhibition of viral infection in human MRC5 cells by RT-qPCR method; format: functional, organism-based; conditions: Human betaherpesvirus 5, TR; outline: as §1
[8] = Volume of distribution at steady state in rat; format: ADME, organism-based; conditions: in vivo, read-out: Vdss
Human betaherpesvirus 5 [9] = experiment: Antiviral activity against HCMV VR1814 assessed as inhibition of viral infection in human MRC5 cells by RT-qPCR method; format: functional, organism-based; conditions: Human betaherpesvirus 5, VR1814, MRC5; outline: as §1
[10] = Half life of compound in rat; format: ADME, organism-based; conditions: in vivo
Human betaherpesvirus 5 [11] = experiment: Antiviral activity against HCMV TB40 assessed as inhibition of viral infection in human MRC5 cells by RT-qPCR method; format: functional, organism-based; conditions: Human betaherpesvirus 5, TB40, MRC5; outline: as §1
Human betaherpesvirus 5 [12] = experiment: Antiviral activity against HCMV VR1814 assessed as inhibition of viral infection in human ARPE19 cells by RT-qPCR method; format: functional, organism-based; conditions: Human betaherpesvirus 5, VR1814, ARPE-19; outline: as §1
Human betaherpesvirus 5 [13] = experiment: Antiviral activity against HCMV VR1814 infected in human ARPE19 cells after 72 hrs by cell-to-cell spread assay; format: functional, organism-based; conditions: Human betaherpesvirus 5, VR1814, ARPE-19, 72 h
Outline: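 ARPE-19 cells were infected and replication ran for 24 h. Medium and free virus were then removed, and Cytogam neutralizing antibody plus fresh medium were added. After 48 h, allowing one full replication cycle, compounds were added. After a further 72 h, infected nuclei were stained with fluorescent anti-IE1 antibody and clusters imaged. IC50 came from dose-response curves, averaging at least duplicate experiments run in triplicate.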

Human betaherpesvirus 5 [14] = experiment: Antiviral activity against HCMV TR infected in human MRC5 cells by CPE assay; format: functional, organism-based; conditions: Human betaherpesvirus 5, TR; outline: as §2
[15] = Apparent permeability across apical to basolateral side in human Caco2 cells; format: ADME, cell-based; conditions: Caco-2

Sequence of Cytochrome P450 2C9 (P11712 whole entry): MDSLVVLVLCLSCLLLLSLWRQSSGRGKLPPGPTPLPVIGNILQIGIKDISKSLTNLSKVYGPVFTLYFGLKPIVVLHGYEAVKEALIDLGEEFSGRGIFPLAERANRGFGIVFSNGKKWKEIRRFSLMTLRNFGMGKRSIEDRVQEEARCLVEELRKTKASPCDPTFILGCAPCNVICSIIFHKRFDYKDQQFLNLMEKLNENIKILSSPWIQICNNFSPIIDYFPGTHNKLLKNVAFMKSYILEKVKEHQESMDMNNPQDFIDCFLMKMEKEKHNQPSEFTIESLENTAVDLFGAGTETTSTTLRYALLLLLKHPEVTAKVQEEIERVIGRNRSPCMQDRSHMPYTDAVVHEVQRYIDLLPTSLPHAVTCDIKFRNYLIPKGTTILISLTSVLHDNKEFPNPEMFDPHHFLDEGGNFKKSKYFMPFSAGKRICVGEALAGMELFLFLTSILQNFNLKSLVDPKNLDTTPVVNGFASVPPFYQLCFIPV
Sequence of Cytochrome P450 3A4 (P08684 whole entry): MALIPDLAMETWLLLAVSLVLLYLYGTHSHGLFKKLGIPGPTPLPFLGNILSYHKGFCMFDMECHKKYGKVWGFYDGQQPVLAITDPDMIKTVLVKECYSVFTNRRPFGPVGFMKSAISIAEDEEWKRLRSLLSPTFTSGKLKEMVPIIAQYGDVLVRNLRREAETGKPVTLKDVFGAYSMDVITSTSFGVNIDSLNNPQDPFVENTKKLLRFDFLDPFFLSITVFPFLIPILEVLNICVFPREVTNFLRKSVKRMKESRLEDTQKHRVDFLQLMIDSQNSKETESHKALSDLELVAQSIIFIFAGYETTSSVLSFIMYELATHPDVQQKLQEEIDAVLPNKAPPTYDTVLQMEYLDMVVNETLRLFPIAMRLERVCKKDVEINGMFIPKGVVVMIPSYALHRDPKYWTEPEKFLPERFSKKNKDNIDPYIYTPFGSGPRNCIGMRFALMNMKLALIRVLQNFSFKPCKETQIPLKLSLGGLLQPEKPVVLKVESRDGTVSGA
Sequence of Cytochrome P450 2D6 (P10635 whole entry): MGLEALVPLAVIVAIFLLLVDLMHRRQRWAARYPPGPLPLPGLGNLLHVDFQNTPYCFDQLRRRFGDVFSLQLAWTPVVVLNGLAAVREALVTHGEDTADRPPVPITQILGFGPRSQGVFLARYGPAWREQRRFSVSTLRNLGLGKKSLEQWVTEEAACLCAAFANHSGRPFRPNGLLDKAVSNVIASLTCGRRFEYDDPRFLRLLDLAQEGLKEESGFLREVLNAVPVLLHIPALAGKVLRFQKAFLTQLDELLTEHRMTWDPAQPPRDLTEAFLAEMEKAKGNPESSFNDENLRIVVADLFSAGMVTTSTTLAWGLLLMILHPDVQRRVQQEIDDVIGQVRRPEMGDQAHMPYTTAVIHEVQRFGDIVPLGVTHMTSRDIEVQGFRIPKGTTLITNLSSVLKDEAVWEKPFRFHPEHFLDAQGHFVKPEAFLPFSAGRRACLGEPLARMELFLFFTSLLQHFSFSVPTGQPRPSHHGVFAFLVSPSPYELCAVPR

SMILES	IC50 (Cytochrome P450 2C9)	IC50 (Cytochrome P450 3A4)	solubility [1]	half-life [3]	Stability (Liver microsome)	EC50 (Human betaherpesvirus 5 [2])	CC50 [4]	EC50 (Human betaherpesvirus 5 [5])	Activity (Salmonella typhimurium)	other results
CC(C)CC(O)(c1cccc(C(F)(F)F)c1)c1nc(-n2ccc(NC(=O)c3cscn3)cc2=O)c[nH]1 (stereo unspecified)	150 nM	> 30000 nM	< 0.1 µg/mL	0.267 h		28 nM				
O=C(Nc1ccc(/N=C(\S)Nc2cc(C(F)(F)F)cc(C(F)(F)F)c2)cc1)c1csnn1				1.83 h			36000 nM	250 nM		
COc1cccc(C(=O)Nc2ccc(NC(=O)c3cscn3)cc2)c1				0.367 h			> 57000 nM	640 nM		
O=C(Nc1ccc(NC(=O)c2ccco2)cc1)c1ccc(Cl)c(C(F)(F)F)c1				0.233 h			> 57000 nM	340 nM		
CC(c1cccc(C(F)(F)F)c1)c1nc(-n2ccc(NC(=O)c3cscn3)cc2=O)c[nH]1 (stereo unspecified)	31 nM	> 30000 nM	< 0.1 µg/mL	> 2 h		150 nM				
O=C(Nc1ccn(-c2c[nH]c(C(O)c3cccc(C(F)(F)F)c3)n2)c(=O)c1)c1cscn1 (stereo unspecified)	7300 nM	> 30000 nM		> 2 h		470 nM				IC50 (Cytochrome P450 2C8): 4300 nM
Cc1ccc(C(C)(O)c2nc(-n3ccc(NC(=O)c4cscn4)cc3=O)c[nH]2)cc1 (stereo unspecified)	14000 nM	> 30000 nM	16 µg/mL (≈ 38 µM)	1.2 h		1900 nM				IC50 (Cytochrome P450 2C8): 18000 nM
COc1cccc(C(=O)Nc2ccc(NC(=O)c3ccco3)cc2)c1F							> 57000 nM	8000 nM		
CC(O)(c1cccc(C(F)(F)F)c1)c1nc(-n2ccc(NC(=O)c3cscn3)cc2=O)c[nH]1 (stereo unspecified)	3000 nM	> 30000 nM	76 µg/mL (≈ 160 µM)	> 2 h		540 nM				bioavailability [6]: 72%; IC50 (Cytochrome P450 2C8): 4700 nM; IC50 (Cytochrome P450 2D6): 17000 nM; EC50 (Human betaherpesvirus 5 [7]): 470 nM; Vd [8]: 2.5 L; EC50 (Human betaherpesvirus 5 [9]): 910 nM; half-life [10]: 1.9 h; EC50 (Human betaherpesvirus 5 [11]): 250 nM; EC50 (Human betaherpesvirus 5 [12]): 1700 nM; EC50 (Human betaherpesvirus 5 [13]): 800 nM
Cc1cccc(C(C)(O)c2nc(-n3ccc(NC(=O)c4cscn4)cc3=O)c[nH]2)c1 (stereo unspecified)	13000 nM	> 30000 nM	63 µg/mL (≈ 149 µM)			3600 nM				IC50 (Cytochrome P450 2C8): 21000 nM
CC(C)OC(c1cccc(C(F)(F)F)c1)c1nc(-n2ccc(NC(=O)c3cscn3)cc2=O)c[nH]1 (stereo unspecified)	1400 nM	> 30000 nM	< 0.1 µg/mL	> 2 h		110 nM				IC50 (Cytochrome P450 2C8): 180 nM
COc1cccc(C(=O)Nc2ccc(NC(=O)c3csnn3)cc2)c1				0.567 h			> 57000 nM	3000 nM		
O=C(Nc1ccc(NC(=O)c2ccco2)cc1)c1cccnc1							> 57000 nM	38000 nM		
CC(c1cccc(C(F)(F)F)c1)n1cnc(-n2ccc(NC(=O)c3cscn3)cc2=O)c1 (stereo unspecified)	2100 nM		< 0.1 µg/mL			2400 nM				IC50 (Cytochrome P450 2C8): 1700 nM
COc1cccc(C(=O)Nc2ccc(NC(=O)c3cocn3)cc2)c1				1.63 h			> 57000 nM	4400 nM		
O=C(Nc1ccc(NC(=O)c2ccco2)cc1)c1cccc(Cl)c1				0.233 h			> 57000 nM	1100 nM		
COc1cccc(C(=O)Nc2ccc(NC(=O)c3cncnc3)cc2)c1							> 57000 nM	> 57000 nM		
O=C(Nc1ccn(-c2cn(Cc3cccc(C(F)(F)F)c3)cn2)c(=O)c1)c1cscn1	2100 nM	1900 nM	< 0.16 µg/mL	> 2 h		> 5800 nM				
COc1cccc(C(=O)Nc2ccc(NC(=O)c3ccco3)cc2)c1		> 30000 nM	1.9 µg/mL (≈ 5.65 µM)	0.2 h		2500 nM	> 82000 nM	4000 nM		IC50 (Cytochrome P450 2D6): > 30000 nM; EC50 (Human betaherpesvirus 5 [14]): 8200 nM; Papp A→B [15]: 11 ×10⁻⁶ cm/s

Now from value to compound, other results behind:

IC50 (Cytochrome P450 2C9)	IC50 (Cytochrome P450 3A4)	solubility [1]	half-life [3]	Stability (Liver microsome)	SMILES	EC50 (Human betaherpesvirus 5 [2])	CC50 [4]	EC50 (Human betaherpesvirus 5 [5])	Activity (Salmonella typhimurium)	other results
				Stable	O=C(Cn1ccc(NC(=O)c2cscn2)cc1=O)Nc1cc(C(F)(F)F)cc(C(F)(F)F)c1		28000 nM	440 nM	Non-toxic	
				Stable	O=C(Cc1ccc(NC(=O)c2cscn2)nc1)Nc1cc(C(F)(F)F)cc(C(F)(F)F)c1		> 57000 nM	440 nM	Toxic	
				Unstable	O=C(Cc1ccc(NC(=O)c2cscn2)cc1)Nc1cc(C(F)(F)F)cc(C(F)(F)F)c1		36000 nM	130 nM	Toxic	
				Stable	O=C(Nc1ccc2nc(Cc3cc(C(F)(F)F)cc(C(F)(F)F)c3)[nH]c2c1)c1cscn1		> 57000 nM	2300 nM	Toxic	
				Unstable	O=C(Nc1ccc2nc(NCc3cc(C(F)(F)F)cc(C(F)(F)F)c3)sc2c1)c1cscn1		> 57000 nM	430 nM	Toxic	
			1.57 h	Unstable	O=C(Cc1cc(C(F)(F)F)cc(C(F)(F)F)c1)Nc1ccc(NC(=O)c2cscn2)cc1		> 57000 nM	220 nM	Toxic	
				Stable	O=C(Cc1ccc(NC(=O)c2cscn2)cn1)Nc1cc(C(F)(F)F)cc(C(F)(F)F)c1		> 57000 nM	540 nM	Toxic	
				Stable	O=C(Cc1cc(C(F)(F)F)cc(C(F)(F)F)c1)Nc1ccc2nc(NC(=O)c3cscn3)sc2c1		> 57000 nM	250 nM	Toxic	
				Unstable	O=C(Nc1ccc(-c2c[nH]c(-c3cc(C(F)(F)F)cc(C(F)(F)F)c3)n2)cc1)c1cscn1		7800 nM	130 nM	Toxic	
